The values below come from ChEMBL document CHEMBL5678799 (Biochem J, 2009).

The target of one series is mTORC1 (Homo sapiens) (UniProt P42345+Q8N122+Q9BVC4). To be noted: HEK293, dose 30.0 nM, time 30.0 min.
The target of series [1] is Ribosomal protein S6 kinase alpha-1 (Homo sapiens) (UniProt Q15418). The series can be described thus: Inhibition of recombinant human N-terminal His6-tagged RSK1 (1 to 735 residues) expressed in baculovirus infected Sf21 cells assessed as remaining activity at 10 uM using KKLNRTLSVA as substrate incubated for 30 mins in presence of [gamma-33P]ATP by filter binding assay relative to control.
Sequence of Ribosomal protein S6 kinase alpha-1 (Homo sapiens) (Q15418 whole entry, the tested form may be a part): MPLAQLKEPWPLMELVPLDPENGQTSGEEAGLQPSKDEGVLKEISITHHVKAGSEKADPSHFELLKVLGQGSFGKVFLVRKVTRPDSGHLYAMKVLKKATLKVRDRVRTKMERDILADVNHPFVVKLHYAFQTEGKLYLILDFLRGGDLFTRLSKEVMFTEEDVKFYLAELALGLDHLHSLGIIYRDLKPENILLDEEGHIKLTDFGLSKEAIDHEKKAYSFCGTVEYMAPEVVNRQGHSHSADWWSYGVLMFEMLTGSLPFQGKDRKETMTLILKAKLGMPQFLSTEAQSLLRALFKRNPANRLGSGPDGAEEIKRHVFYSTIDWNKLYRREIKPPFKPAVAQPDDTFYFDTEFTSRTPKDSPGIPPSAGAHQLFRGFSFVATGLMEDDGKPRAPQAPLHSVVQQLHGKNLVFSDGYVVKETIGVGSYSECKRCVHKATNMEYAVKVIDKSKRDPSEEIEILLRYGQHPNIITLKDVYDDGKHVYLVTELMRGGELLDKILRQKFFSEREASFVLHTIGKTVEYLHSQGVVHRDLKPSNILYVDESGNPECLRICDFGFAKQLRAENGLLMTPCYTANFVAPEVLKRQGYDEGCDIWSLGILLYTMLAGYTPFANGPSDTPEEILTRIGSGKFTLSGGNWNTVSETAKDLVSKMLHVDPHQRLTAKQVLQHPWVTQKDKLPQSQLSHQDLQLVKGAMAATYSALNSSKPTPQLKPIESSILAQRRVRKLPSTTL

For series [2], the system named is MEF. Briefly: Inhibition of mTORC2 in serum starved mLST8 knockout MEF cells assessed as reduction IGF1-stimulated AKT phosphorylation at Thr308 residue at 100 to 1000 nM incubated for 20 mins by immunoblot analysis. The format is cell-based. The settings on record: Mus musculus, dose 100-1000 nM. The essentials: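 Serum withdrawn 16 h. Inhibitor or vehicle given 30 min before stimulation with 50 ng/ml IGF-1 for 20 min. Lysed in Tris lysis buffer and immunoblotted for Akt Thr308 phosphorylation with ECL detection. Applies to HEK-293 and to wild-type, Rictor, Sin1 or mLST8 knockout MEFs. Three independent experiments.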

In series [3] the target is Mitogen-activated protein kinase 9 (Homo sapiens) (UniProt P45984). Briefly: Inhibition of recombinant human N-terminal His6-tagged JNK2alpha2 (1 to 424 residues) expressed in baculovirus infected Sf21 cells assessed as remaining activity at 10 uM using ATF2 as substrate incubated for 30 mins in presence of [gamma-33P]ATP by filter binding method relative to control.
The target of series [4] is Ribosomal protein S6 kinase alpha-3 (Homo sapiens) (UniProt P51812). The series can be described thus: Inhibition of recombinant human N-terminal His6-tagged RSK2 (2 to 740 residues) expressed in baculovirus infected Sf21 cells assessed as remaining activity at 1 uM using KKLNRTLSVA as substrate incubated for 30 mins in presence of [gamma-33P]ATP by filter binding method relative to control. The essentials:
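Assays ran 30 min at 21 °C, robotically and in the linear range. Remaining activity is given relative to incubations lacking compound, as the average of triplicate determinations ± S.D.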

For series [5], the target named is Myosin light chain kinase (Homo sapiens) (UniProt Q32MK0). The series can be described thus: Inhibition of MLCK (unknown origin) assessed as remaining activity at 1 uM relative to control. The essentials: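 Profiling-centre panel assay performed robotically at 21 °C for 30 min, linear with time and enzyme. […] Values are percent of compound-free control activity, the mean of triplicates ± S.D.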

Series [6] concerns the target Serine/threonine-protein kinase 26 (Homo sapiens) (UniProt Q9P289). Briefly: Inhibition of recombinant human N-terminal His6-tagged MST4 (1 to 416 residues) expressed in baculovirus infected Sf21 cells assessed as remaining activity at 1 uM using MBP as substrate incubated for 30 mins in presence of [gamma-33P]ATP by filter binding method relative to control.
Series [7] addresses MAP kinase-interacting serine/threonine-protein kinase 1 (Homo sapiens) (UniProt Q9BUB5). Briefly: Inhibition of recombinant human N-terminal GST-tagged C-terminal His6-tagged MNK1 (2 to 424 residues) expressed in Escherichia coli assessed as remaining activity at 1 uM using eIF4E as substrate incubated for 30 mins in presence of [gamma-33P]ATP by filter binding method relative to control.

Series [8] concerns the target MAP kinase-activated protein kinase 2 (Homo sapiens) (UniProt P49137). Briefly: Inhibition of recombinant human N-terminal GST/C-terminal Myc-tagged MAPKAPK2 (46 to 400 residues) expressed in Escherichia coli assessed as remaining activity at 10 uM using KKLNRTLSVA as substrate incubated for 30 mins in presence of [gamma-33P]ATP by filter binding method relative to control. The essentials:
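Incubations ran robotically for 30 min at room temperature (21 °C) under linear conditions. Results are percent activity remaining versus controls without compound, as the mean of triplicates ± S.D.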

In series [9] the target is Protein kinase C alpha type (Homo sapiens) (UniProt P17252). Briefly: Inhibition of recombinant human N-terminal His6-tagged PKCalpha (1 to 672 residues) expressed in baculovirus infected Sf21 cells assessed as remaining activity at 1 uM using Histone H1 as substrate incubated for 30 mins in presence of [gamma-33P]ATP by filter binding method relative to control.
Series [10] relates to MEF. The series can be described thus: Induction of cell cycle arrest in MEF cells assessed as accumulation at G1 phase at 3 uM incubated for 1 to 3 days by propidium iodide staining based flow cytometric analysis (reference value: 21.4 +/- 1.7%). In kind it is toxicity. The settings on record: mouse, time 1-3 day.
Series [11] has as its target Mitogen-activated protein kinase; ERK1/ERK2 (Homo sapiens) (UniProt P27361+P28482). The series can be described thus: Inhibition of ERK1/2 in serum starved/PMA-stimulated HEK293 cells assessed as reduction in RSK phosphorylation at S380 residues at 1 uM incubated for 30 mins by immunoblot analysis. In kind it is cell-based.
Series [12] deals with Glycogen synthase kinase-3 beta (Homo sapiens) (UniProt P49841). The series can be described thus: Inhibition of recombinant human His6-tagged GSK3beta (2 to 420 residues) expressed in baculovirus infected Sf21 cells assessed as remaining activity at 10 uM using phospho-GS2 peptide as substrate incubated for 30 mins in presence of [gamma-33P]ATP by filter binding method relative to control. An outline of the steps:
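Radiometric kinase panel run robotically at 21 °C for 30 min, linear in time and enzyme. […] Activity expressed as percentage of control without inhibitor; triplicate determinations.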

In series [13] the test system is RAC-alpha serine/threonine-protein kinase (Homo sapiens), P31749 [S473D]. Briefly: Inhibition of recombinant human His6-tagged AKT1 S473D mutant (118 to 480 residues) expressed in baculovirus infected Sf21 cells assessed as remaining activity at 10 uM using crosstide peptide as substrate incubated for 30 mins in presence of [gamma-33P]ATP by filter binding method relative to control. The essentials:
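Radiometric panel assay run robotically at 21 °C for 30 min, linear in time and enzyme. […] Activity is expressed as percentage of the compound-omitted control, averaged from triplicates ± S.D.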

In series [14] the target is Mitogen-activated protein kinase 14 (Homo sapiens) (UniProt Q16539). Briefly: Inhibition of recombinant human N-terminal GST-tagged P38alpha (1 to 360 residues) expressed in Escherichia coli assessed as remaining activity at 1 uM using MBP as substrate incubated for 30 mins in presence of [gamma-33P]ATP by filter binding method relative to control. An outline of the steps:
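Incubation was 30 min at room temperature (21 °C) under conditions linear with time and enzyme amount. Activity is reported as percent of control lacking compound, triplicate mean ± S.D.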

In series [15] the target is Calcium/calmodulin-dependent protein kinase type 1 (Homo sapiens) (UniProt Q14012). The series can be described thus: Inhibition of recombinant human N-terminal GST-tagged CAMK1alpha (2 to 369 residues) expressed in Escherichia coli assessed as remaining activity at 10 uM using YLRRRLSDSNF as substrate incubated for 30 mins in presence of [gamma-33P]ATP by filter binding method relative to control. An outline of the steps:
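Run robotically for 30 min at 21 °C under linear conditions. Compound at 1 or 10 µM. Percentage activity remaining versus control without compound, triplicate mean ± S.D.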

Active and inactive are the calls of the source. No cut-off for these calls is given here.

Sequence of RAC-alpha serine/threonine-protein kinase (Homo sapiens), P31749 [S473D] (P31749 whole entry S473D, the tested form may be a part): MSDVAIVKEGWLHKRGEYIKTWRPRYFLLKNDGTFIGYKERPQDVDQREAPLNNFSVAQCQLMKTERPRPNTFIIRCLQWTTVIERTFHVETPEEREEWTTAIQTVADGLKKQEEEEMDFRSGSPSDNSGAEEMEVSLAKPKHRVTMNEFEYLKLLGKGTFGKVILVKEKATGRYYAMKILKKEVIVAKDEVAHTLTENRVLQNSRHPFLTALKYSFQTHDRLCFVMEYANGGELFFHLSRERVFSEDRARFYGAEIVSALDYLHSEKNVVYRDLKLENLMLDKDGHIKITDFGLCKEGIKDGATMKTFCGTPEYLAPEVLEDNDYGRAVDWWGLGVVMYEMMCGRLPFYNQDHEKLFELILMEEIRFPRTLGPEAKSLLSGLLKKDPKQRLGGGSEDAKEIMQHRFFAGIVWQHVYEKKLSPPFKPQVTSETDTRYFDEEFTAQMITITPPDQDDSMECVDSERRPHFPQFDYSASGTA
Sequence of Mitogen-activated protein kinase; ERK1/ERK2 (Homo sapiens) (P27361 whole entry, looked up, the tested form may be a part): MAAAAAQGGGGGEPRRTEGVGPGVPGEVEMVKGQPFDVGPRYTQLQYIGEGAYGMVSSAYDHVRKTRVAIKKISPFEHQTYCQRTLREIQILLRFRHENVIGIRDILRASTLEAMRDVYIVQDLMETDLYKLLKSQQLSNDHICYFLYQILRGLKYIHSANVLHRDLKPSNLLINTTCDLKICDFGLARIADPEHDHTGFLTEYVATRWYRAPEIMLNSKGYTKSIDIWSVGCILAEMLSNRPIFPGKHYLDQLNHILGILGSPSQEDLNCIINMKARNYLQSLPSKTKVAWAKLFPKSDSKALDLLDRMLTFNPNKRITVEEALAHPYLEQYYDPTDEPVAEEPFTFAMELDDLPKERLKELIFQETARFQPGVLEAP
Sequence of Mitogen-activated protein kinase; ERK1/ERK2 (Homo sapiens) (P28482 whole entry, looked up, the tested form may be a part): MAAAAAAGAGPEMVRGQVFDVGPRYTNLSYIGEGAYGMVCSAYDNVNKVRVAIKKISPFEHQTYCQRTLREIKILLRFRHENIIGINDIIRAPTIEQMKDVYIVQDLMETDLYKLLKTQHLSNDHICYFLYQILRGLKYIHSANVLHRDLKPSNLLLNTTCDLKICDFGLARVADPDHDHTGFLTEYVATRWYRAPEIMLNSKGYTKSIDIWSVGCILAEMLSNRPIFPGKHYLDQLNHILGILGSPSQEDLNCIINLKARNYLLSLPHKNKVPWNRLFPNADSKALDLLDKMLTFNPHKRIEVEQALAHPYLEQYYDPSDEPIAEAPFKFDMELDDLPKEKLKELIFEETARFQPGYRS
Sequence of mTORC1 (Homo sapiens) (Q8N122 whole entry, looked up, other chains not shown, the tested form may be a part): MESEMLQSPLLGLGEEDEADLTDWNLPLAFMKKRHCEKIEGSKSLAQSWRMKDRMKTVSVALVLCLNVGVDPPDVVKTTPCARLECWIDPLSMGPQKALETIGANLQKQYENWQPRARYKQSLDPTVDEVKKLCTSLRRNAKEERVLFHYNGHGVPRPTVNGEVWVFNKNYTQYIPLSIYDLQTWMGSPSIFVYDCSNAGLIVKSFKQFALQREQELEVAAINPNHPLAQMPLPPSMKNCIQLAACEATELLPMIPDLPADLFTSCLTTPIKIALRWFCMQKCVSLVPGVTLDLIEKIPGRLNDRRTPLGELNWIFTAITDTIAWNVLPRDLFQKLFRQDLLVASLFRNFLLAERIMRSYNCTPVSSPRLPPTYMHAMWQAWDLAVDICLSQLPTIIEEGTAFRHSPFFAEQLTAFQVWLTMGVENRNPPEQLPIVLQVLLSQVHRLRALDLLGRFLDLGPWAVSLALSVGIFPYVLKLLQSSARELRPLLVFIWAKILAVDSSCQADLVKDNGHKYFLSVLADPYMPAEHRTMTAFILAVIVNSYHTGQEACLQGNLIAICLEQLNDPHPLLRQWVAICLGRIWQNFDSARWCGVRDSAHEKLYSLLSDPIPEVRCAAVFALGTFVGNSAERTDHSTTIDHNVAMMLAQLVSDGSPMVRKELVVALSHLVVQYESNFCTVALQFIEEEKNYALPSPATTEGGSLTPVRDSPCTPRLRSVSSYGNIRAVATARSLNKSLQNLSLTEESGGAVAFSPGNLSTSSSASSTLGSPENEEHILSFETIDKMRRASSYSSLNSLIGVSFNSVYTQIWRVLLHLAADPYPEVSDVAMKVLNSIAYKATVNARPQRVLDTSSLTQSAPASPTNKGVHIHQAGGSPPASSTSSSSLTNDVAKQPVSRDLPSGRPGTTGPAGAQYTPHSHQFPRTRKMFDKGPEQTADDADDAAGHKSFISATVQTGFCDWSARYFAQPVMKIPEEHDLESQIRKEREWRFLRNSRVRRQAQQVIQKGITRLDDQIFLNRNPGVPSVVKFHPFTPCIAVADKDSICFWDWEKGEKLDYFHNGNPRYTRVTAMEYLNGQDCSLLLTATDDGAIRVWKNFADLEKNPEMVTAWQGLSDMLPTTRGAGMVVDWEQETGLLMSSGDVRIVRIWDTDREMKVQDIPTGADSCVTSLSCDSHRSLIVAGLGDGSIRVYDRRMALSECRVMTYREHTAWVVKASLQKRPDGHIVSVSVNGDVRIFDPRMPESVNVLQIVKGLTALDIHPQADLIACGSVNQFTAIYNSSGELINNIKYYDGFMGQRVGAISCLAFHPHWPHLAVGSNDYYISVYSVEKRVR
Sequence of mTORC1 (Homo sapiens) (Q9BVC4 whole entry, looked up, other chains not shown, the tested form may be a part): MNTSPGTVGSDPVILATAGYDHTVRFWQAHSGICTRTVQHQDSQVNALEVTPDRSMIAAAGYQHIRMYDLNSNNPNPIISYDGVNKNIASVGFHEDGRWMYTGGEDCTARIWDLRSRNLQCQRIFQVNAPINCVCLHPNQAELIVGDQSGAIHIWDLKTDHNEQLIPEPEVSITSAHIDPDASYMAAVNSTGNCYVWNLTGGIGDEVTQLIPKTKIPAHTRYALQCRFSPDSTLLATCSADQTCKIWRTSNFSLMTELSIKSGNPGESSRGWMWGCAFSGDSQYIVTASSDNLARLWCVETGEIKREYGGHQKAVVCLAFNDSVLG
Sequence of Serine/threonine-protein kinase 26 (Homo sapiens) (Q9P289 2-416 limits assumed): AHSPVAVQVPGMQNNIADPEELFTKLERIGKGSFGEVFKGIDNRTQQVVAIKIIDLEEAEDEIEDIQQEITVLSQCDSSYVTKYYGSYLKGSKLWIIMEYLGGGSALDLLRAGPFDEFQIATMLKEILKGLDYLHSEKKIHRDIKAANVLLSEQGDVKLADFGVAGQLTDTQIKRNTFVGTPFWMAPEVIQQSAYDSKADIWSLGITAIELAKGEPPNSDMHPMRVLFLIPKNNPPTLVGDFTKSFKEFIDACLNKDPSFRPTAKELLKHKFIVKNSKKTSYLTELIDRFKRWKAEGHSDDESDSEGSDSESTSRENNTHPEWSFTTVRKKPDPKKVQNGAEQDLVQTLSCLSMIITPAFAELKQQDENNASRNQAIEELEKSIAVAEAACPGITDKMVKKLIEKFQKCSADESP

For the compound `COc1ccc(-c2ccc3c(N4CCOCC4)nc(N4C[C@@H](C)O[C@@H](C)C4)nc3n2)cc1CO` [Ku-0063794], the inhibition result at mTORC1 (Homo sapiens) and with MEF [2] was “Active” throughout. In addition, the Activity in series [1] was 86%; in series [3] it was 103%; in series [4], 103%; in series [5], 82%; in series [6], 87%; in series [7] it was 111%. Also, the Activity worked out at 81% in series [8]; 106% in [9]; 42.4% in the series with MEF [10]; 91% in [12]; 90% in series [13]; 101% in [14]. The Activity in [15] was found to be 101%. In addition, in series [11], the inhibition entry is “inactive”.
